{"source": "ChEMBL document CHEMBL3758144", "about": "“Dihydroisocoumarin Derivatives from Marine-Derived Fungal Isolates and Their Anti-inflammatory Effects in Lipopolysaccharide-Induced BV2 Microglia” (J Nat Prod, 2015)"}
{"system": "not listed separately", "test": "Cytotoxicity against […] BV2 cells at 10 to 80 uM by MTT assay", "format": "cell-based", "conditions": "bv-2, 80 µM", "procedure,_shortened": "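MTT added to BV2 cell suspension (1 × 10^5 cells/mL), incubated 30 min. Formazan dissolved in acidic 2-propanol and read at 540 nm. Compounds tested at 10−80 μM.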"}
{"smiles": "C[C@H]1CCC[C@H](C[C@H]2Cc3cc(O)cc(O)c3C(=O)O2)O1", "note": "[CLADOSPORIN]", "Activity": "Non-toxic"}
{"smiles": "COc1cc(O)cc2c1C(=O)O[C@@H](C[C@H]1CCC[C@H](C)O1)C2", "Activity": "Non-toxic"}
{"smiles": "C[C@H]1C[C@@H](O)C[C@H](C[C@H]2Cc3cc(O)cc(O)c3C(=O)O2)O1", "Activity": "Non-toxic"}
{"system": "not listed separately", "test": "(§1) Antiinflammatory activity in LPS-induced […] BV2 cells assessed as reduction in NO production pretreated for 30 mins followed by LPS stimulation measured for 24 hrs by Greiss assay", "format": "functional, cell-based", "conditions": "BV-2", "procedure,_shortened": "(§2)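 BV2 microglia in DMEM with 10% heat-inactivated FBS, penicillin/streptomycin and 2 mM L-glutamine at 37 °C, 5% CO2. Pretreated 30 min with test agent (10−80 μM range), then LPS 1 μg/mL for 24 h. Nitrite in supernatant measured by Griess reagent, absorbance at 525 nm. IC50 from mean of three experiments ± SD.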", "units": {"IC50": "µM"}}
{"smiles": "C[C@H]1CCC[C@H](C[C@H]2Cc3cc(O)cc(O)c3C(=O)O2)O1", "note": "[CLADOSPORIN]", "IC50": 24}
{"smiles": "COc1cc(O)cc2c1C(=O)O[C@@H](C[C@H]1CCC[C@H](C)O1)C2", "IC50": 28}
{"smiles": "C[C@H]1C[C@@H](O)C[C@H](C[C@H]2Cc3cc(O)cc(O)c3C(=O)O2)O1", "IC50": 65}
{"system": "BV-2", "test": "as §1", "format": "functional, cell-based", "conditions": "Mus musculus", "procedure,_shortened": "as §2"}
{"smiles": "C[C@H]1CCC[C@H](C[C@H]2Cc3cc(O)cc(O)c3C(=O)O2)O1", "note": "[CLADOSPORIN]", "Activity": "Dose-dependent effect"}
{"smiles": "COc1cc(O)cc2c1C(=O)O[C@@H](C[C@H]1CCC[C@H](C)O1)C2", "Activity": "Dose-dependent effect"}
{"smiles": "C[C@H]1C[C@@H](O)C[C@H](C[C@H]2Cc3cc(O)cc(O)c3C(=O)O2)O1", "Activity": "Dose-dependent effect"}
{"system": "BV-2", "test": "Inhibition of LPS-induced iNOS expression in […] BV2 cells pretreated for 30 mins followed by LPS stimulation measured for 24 hrs by Western blot analysis", "format": "functional, cell-based", "conditions": "Mus musculus", "procedure,_shortened": "(§3)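 BV2 microglia pretreated 30 min with test agent at 20−80 μM, then LPS 1 μg/mL for 24 h. Lysates in 20 mM Tris-HCl pH 7.4 with protease inhibitors, protein by Lowry. SDS-PAGE, nitrocellulose transfer, milk block, ECL detection. Band densitometry normalized to β-actin.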"}
{"smiles": "C[C@H]1CCC[C@H](C[C@H]2Cc3cc(O)cc(O)c3C(=O)O2)O1", "note": "[CLADOSPORIN]", "inhibition": "Dose-dependent effect"}
{"smiles": "COc1cc(O)cc2c1C(=O)O[C@@H](C[C@H]1CCC[C@H](C)O1)C2", "inhibition": "Dose-dependent effect"}
{"smiles": "C[C@H]1C[C@@H](O)C[C@H](C[C@H]2Cc3cc(O)cc(O)c3C(=O)O2)O1", "inhibition": "Dose-dependent effect"}
{"system": "BV-2", "test": "Inhibition of LPS-induced COX2 expression in […] BV2 cells pretreated for 30 mins followed by LPS stimulation measured for 24 hrs by Western blot analysis", "format": "functional, cell-based", "conditions": "Mus musculus", "procedure,_shortened": "as §3"}
{"smiles": "C[C@H]1CCC[C@H](C[C@H]2Cc3cc(O)cc(O)c3C(=O)O2)O1", "note": "[CLADOSPORIN]", "inhibition": "Dose-dependent effect"}
{"smiles": "COc1cc(O)cc2c1C(=O)O[C@@H](C[C@H]1CCC[C@H](C)O1)C2", "inhibition": "Dose-dependent effect"}
{"smiles": "C[C@H]1C[C@@H](O)C[C@H](C[C@H]2Cc3cc(O)cc(O)c3C(=O)O2)O1", "inhibition": "Dose-dependent effect"}
{"system": "not listed separately", "test": "(§4) Antiinflammatory activity in LPS-induced […] BV2 cells assessed as reduction in PGE2 production pretreated for 30 mins followed by LPS stimulation measured for 24 hrs by ELISA", "format": "functional, cell-based", "conditions": "BV-2", "procedure,_shortened": "(§5)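 BV2 microglia cultured in 24-well plates and preincubated 30 min with test agent (10−80 μM range), then stimulated 24 h with LPS 1 μg/mL. Supernatant PGE2 quantified by ELISA kit. IC50 from mean of three experiments ± SD.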", "units": {"IC50": "µM"}}
{"smiles": "C[C@H]1CCC[C@H](C[C@H]2Cc3cc(O)cc(O)c3C(=O)O2)O1", "note": "[CLADOSPORIN]", "IC50": 27}
{"smiles": "COc1cc(O)cc2c1C(=O)O[C@@H](C[C@H]1CCC[C@H](C)O1)C2", "IC50": 30}
{"smiles": "C[C@H]1C[C@@H](O)C[C@H](C[C@H]2Cc3cc(O)cc(O)c3C(=O)O2)O1", "IC50": 61}
{"system": "BV-2", "test": "as §4", "format": "functional, cell-based", "conditions": "Mus musculus", "procedure,_shortened": "as §5"}
{"smiles": "C[C@H]1CCC[C@H](C[C@H]2Cc3cc(O)cc(O)c3C(=O)O2)O1", "note": "[CLADOSPORIN]", "Activity": "Dose-dependent effect"}
{"smiles": "COc1cc(O)cc2c1C(=O)O[C@@H](C[C@H]1CCC[C@H](C)O1)C2", "Activity": "Dose-dependent effect"}
{"smiles": "C[C@H]1C[C@@H](O)C[C@H](C[C@H]2Cc3cc(O)cc(O)c3C(=O)O2)O1", "Activity": "Dose-dependent effect"}
